In ChEMBL document CHEMBL5678818, “Discovery of potent SOS1 inhibitors that block RAS activation via disruption of the RAS-SOS1 interaction” (Proc Natl Acad Sci U S A, 2019):

How the values were obtained:
[1] = tested on: K562; assay: Antiproliferative activity against human K562 cells assessed as inhibition of cell viability incubated for 72 hrs by Cell Titer Glo assay; type: functional, cell-based; details: K562, 72 h
How it was run: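 K-562 cells (wild-type KRAS, sourced from ATCC) were tested for antiproliferative response.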

[2] = target: T1, NUAK family SNF1-like kinase 1 (Homo sapiens) (UniProt O60285); assay: Inhibition of ARK5 (unknown origin) assessed as residual activity at 1000 nM by KINOMEscan analysis relative to control
T1 sequence (whole entry): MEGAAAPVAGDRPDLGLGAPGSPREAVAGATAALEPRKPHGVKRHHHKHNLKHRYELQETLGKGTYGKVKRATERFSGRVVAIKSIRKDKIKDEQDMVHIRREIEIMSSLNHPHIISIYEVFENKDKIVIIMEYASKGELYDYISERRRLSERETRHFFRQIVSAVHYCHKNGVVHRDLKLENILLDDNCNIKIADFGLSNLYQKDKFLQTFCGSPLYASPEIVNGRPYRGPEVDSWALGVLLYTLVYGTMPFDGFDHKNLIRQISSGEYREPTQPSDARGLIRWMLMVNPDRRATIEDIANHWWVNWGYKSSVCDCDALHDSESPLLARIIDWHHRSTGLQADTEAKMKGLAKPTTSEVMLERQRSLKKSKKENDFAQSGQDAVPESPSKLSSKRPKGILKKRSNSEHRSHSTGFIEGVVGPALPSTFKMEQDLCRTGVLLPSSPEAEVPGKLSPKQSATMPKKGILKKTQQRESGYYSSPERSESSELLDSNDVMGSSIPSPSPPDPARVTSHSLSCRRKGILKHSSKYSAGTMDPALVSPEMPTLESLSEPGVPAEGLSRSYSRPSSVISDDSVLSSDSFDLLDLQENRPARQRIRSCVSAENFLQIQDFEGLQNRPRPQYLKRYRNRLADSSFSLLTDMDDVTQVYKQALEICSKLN

[3] = target: Serine/threonine-protein kinase Chk2 (Homo sapiens) (UniProt O96017); assay: Inhibition of CHEK2 (unknown origin) assessed as residual activity at 1000 nM by KINOMEscan analysis relative to control
Sequence of Serine/threonine-protein kinase Chk2 (Homo sapiens) (O96017 whole entry): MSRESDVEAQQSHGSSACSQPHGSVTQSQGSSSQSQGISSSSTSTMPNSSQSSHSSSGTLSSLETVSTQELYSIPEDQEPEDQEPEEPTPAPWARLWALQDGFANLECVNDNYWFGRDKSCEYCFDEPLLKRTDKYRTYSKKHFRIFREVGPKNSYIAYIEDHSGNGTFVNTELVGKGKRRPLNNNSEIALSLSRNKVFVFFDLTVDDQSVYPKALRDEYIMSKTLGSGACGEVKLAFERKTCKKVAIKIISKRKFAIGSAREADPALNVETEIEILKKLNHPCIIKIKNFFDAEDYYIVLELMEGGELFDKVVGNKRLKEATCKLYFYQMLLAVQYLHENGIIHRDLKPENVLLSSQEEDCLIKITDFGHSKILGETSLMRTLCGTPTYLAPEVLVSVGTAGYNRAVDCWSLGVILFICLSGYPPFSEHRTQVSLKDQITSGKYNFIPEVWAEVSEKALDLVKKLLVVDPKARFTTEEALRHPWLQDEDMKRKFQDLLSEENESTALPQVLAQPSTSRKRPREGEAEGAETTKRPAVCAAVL

[4] = target: Calcium/calmodulin-dependent protein kinase type II subunit delta (Homo sapiens) (UniProt Q13557); assay: Inhibition of CAMK2D (unknown origin) assessed as residual activity at 1000 nM by KINOMEscan analysis relative to control
Sequence of Calcium/calmodulin-dependent protein kinase type II subunit delta (Homo sapiens) (Q13557 whole entry): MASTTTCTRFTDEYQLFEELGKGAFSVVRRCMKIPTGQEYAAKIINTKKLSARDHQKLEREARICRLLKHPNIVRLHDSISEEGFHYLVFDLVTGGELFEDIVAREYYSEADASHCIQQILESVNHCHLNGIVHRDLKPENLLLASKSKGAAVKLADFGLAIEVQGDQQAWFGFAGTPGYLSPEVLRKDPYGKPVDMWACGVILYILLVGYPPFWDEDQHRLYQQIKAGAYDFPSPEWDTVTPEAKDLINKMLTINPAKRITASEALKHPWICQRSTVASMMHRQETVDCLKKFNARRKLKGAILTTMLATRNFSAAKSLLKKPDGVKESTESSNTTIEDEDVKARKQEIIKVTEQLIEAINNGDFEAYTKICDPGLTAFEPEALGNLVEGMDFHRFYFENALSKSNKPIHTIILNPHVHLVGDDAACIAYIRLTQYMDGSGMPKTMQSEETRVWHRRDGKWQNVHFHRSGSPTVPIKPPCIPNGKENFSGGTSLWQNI

[5] = target: T2, Serine/threonine-protein kinase RIO3 (Homo sapiens) (UniProt O14730); assay: Inhibition of RIOK3 (unknown origin) assessed as residual activity at 1000 nM by KINOMEscan analysis relative to control
T2 sequence (whole entry): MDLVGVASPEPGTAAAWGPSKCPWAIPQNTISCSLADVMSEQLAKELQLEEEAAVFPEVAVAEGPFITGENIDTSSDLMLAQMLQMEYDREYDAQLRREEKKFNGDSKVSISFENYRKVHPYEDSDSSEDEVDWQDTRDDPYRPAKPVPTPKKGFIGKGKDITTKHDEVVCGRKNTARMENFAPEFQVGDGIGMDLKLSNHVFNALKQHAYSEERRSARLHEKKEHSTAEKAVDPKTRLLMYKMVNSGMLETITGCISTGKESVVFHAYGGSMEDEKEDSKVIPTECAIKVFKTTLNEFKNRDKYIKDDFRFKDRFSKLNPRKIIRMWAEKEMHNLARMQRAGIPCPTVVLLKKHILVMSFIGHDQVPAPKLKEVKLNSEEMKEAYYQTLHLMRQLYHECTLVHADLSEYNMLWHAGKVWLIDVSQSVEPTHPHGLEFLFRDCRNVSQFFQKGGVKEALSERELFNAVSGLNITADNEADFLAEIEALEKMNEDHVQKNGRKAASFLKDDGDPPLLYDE

[6] = target: Mitogen-activated protein kinase kinase kinase 12 (Homo sapiens) (UniProt Q12852); assay: Inhibition of DLK (unknown origin) assessed as residual activity at 1000 nM by KINOMEscan analysis relative to control
Sequence of Mitogen-activated protein kinase kinase kinase 12 (Homo sapiens) (Q12852 whole entry, looked up): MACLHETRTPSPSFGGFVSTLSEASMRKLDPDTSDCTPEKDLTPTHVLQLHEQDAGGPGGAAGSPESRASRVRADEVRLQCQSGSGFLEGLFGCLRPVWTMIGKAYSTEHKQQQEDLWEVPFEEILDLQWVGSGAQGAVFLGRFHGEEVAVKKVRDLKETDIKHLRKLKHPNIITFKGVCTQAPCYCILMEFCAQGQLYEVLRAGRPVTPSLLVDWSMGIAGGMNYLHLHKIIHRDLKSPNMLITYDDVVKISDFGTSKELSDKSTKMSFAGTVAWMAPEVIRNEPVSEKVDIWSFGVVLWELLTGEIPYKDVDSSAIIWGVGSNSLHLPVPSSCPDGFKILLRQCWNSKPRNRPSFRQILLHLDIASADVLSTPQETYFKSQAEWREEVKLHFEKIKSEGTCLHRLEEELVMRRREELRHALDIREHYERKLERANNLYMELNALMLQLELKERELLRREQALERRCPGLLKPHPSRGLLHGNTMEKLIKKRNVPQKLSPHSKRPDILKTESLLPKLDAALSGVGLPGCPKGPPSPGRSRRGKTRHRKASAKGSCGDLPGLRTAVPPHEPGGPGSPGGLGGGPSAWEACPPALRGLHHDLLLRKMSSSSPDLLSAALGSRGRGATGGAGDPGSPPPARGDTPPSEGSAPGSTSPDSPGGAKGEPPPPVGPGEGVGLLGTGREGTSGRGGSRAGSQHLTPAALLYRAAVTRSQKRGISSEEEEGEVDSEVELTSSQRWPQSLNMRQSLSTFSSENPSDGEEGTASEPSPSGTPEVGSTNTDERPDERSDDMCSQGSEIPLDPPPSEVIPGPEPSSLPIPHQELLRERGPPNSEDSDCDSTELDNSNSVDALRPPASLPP

[7] = target: Serine/threonine-protein kinase SIK2 (Homo sapiens) (UniProt Q9H0K1); assay: Inhibition of SIK2 (unknown origin) assessed as residual activity at 1000 nM by KINOMEscan analysis relative to control
[8] = target: T3, Serine/threonine-protein kinase D1 (Homo sapiens) (UniProt Q15139); assay: Inhibition of PRKD1 (unknown origin) assessed as residual activity at 1000 nM by KINOMEscan analysis relative to control
T3 sequence (whole entry): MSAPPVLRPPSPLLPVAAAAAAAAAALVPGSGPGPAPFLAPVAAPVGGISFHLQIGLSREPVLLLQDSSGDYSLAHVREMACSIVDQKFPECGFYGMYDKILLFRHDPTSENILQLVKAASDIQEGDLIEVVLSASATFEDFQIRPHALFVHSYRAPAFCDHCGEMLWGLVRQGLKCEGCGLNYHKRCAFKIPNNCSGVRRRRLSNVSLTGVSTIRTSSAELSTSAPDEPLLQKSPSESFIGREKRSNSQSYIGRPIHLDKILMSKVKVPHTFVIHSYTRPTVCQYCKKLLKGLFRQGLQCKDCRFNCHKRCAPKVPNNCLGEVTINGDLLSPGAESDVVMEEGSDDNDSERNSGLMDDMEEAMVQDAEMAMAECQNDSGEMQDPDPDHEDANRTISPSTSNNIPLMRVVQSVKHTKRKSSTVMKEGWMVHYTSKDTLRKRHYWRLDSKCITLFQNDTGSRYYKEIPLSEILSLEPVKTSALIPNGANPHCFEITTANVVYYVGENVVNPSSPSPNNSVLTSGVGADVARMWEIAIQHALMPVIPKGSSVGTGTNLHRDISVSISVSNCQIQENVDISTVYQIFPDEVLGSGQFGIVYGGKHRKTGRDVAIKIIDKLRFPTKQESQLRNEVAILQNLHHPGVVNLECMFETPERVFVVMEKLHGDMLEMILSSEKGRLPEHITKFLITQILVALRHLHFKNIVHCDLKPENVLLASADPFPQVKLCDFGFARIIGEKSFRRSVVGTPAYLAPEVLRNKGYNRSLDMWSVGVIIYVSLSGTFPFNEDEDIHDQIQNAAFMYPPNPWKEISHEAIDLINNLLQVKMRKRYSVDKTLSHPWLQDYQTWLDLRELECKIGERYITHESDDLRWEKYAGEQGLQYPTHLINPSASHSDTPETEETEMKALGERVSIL

[9] = target: Insulin receptor-related protein (Homo sapiens) (UniProt P14616); assay: Inhibition of INSRR (unknown origin) assessed as residual activity at 1000 nM by KINOMEscan analysis relative to control
Sequence of Insulin receptor-related protein (Homo sapiens) (P14616 27-742 limits assumed): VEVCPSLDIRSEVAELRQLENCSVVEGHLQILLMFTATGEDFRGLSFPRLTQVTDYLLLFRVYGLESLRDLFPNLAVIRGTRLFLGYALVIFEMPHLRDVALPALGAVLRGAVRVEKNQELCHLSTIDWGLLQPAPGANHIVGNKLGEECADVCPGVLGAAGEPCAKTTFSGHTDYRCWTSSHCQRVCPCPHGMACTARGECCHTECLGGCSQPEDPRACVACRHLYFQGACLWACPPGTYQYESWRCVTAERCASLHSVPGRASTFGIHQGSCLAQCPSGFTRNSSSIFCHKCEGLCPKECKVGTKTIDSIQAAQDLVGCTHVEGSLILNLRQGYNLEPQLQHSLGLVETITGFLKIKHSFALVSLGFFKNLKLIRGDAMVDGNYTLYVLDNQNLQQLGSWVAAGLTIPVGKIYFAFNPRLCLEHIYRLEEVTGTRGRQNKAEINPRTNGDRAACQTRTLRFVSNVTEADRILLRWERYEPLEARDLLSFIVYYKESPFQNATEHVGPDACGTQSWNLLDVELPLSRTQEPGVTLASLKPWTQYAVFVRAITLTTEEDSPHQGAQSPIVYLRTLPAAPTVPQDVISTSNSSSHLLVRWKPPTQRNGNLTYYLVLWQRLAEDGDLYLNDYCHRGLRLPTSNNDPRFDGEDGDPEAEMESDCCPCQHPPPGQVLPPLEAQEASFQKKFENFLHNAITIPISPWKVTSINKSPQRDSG
Sequence of Insulin receptor-related protein (Homo sapiens) (P14616 747-1297 limits assumed): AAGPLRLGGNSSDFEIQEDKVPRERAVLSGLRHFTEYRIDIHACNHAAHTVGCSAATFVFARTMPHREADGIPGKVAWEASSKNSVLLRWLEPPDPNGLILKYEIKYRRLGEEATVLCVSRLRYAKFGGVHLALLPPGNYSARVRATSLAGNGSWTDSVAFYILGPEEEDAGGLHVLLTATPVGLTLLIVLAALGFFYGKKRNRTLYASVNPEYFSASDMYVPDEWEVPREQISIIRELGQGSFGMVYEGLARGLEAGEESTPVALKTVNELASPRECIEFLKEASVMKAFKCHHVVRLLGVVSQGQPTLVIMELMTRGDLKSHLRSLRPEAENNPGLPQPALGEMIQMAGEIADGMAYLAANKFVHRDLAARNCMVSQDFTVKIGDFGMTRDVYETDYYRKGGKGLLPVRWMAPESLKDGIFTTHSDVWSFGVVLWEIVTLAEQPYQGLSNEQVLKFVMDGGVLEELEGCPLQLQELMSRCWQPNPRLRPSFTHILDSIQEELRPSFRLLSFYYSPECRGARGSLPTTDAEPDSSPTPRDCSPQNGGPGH

[10] = target: Epithelial discoidin domain-containing receptor 1 (Homo sapiens) (UniProt Q08345); assay: Inhibition of DDR1 (unknown origin) assessed as residual activity at 1000 nM by KINOMEscan analysis relative to control
Sequence of Epithelial discoidin domain-containing receptor 1 (Homo sapiens) (Q08345 whole entry, the tested form may be a part): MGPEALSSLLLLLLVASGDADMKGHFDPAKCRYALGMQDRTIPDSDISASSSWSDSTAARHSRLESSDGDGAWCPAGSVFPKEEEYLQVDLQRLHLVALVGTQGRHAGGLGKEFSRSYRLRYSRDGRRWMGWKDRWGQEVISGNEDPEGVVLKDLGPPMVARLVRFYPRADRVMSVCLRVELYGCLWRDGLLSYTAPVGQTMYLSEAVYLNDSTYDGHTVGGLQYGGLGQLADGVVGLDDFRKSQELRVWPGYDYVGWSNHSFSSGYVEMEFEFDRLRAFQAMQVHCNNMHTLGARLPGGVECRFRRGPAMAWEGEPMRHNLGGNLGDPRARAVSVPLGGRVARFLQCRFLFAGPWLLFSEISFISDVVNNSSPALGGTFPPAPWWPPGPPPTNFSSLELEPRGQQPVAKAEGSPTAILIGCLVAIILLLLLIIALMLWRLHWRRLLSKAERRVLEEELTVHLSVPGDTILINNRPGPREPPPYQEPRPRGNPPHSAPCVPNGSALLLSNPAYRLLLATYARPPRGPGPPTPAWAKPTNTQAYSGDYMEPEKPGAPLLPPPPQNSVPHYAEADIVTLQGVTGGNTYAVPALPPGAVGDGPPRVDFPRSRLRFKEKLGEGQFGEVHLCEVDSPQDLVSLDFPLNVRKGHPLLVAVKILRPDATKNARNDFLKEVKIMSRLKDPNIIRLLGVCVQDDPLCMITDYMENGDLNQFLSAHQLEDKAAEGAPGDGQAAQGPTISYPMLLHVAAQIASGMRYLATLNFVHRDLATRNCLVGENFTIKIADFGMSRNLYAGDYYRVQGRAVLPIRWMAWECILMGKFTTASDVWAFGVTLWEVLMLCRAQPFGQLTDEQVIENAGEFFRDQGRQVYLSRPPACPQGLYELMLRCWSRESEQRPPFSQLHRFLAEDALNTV

[11] = target: Serine/threonine-protein kinase 4 (Homo sapiens) (UniProt Q13043); assay: Inhibition of MST1 (unknown origin) assessed as residual activity at 1000 nM by KINOMEscan analysis relative to control
Sequence of Serine/threonine-protein kinase 4 (Homo sapiens) (Q13043 whole entry, looked up): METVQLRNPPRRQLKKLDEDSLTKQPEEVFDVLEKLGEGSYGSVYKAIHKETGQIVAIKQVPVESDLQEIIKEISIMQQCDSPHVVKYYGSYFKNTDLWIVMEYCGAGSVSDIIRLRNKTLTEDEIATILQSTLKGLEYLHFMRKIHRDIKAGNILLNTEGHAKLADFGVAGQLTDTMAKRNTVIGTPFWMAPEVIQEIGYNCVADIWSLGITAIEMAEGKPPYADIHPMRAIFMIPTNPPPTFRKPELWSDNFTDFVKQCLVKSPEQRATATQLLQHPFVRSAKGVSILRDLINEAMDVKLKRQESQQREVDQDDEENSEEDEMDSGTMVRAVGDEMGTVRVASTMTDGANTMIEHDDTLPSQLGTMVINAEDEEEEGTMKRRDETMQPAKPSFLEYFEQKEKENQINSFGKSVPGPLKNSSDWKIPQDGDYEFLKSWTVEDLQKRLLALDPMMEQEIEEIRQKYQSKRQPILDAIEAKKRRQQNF

SMILES	IC50 [1]	Activity [2]	Activity [3]	Activity [4]	Activity [5]	Activity [6]	Activity [7]	Activity [8]	Activity [9]	Activity [10]	Activity [11]
COc1cc2nc(C)nc(N[C@H](C)c3cccc(-c4cn[nH]c4)c3)c2cc1OC	3100 nM	100%	89%	100%	88%	95%	89%	85%	97%	95%	97%
COc1cc2ncnc(N[C@H](C)c3cccc4ccccc34)c2cc1OC		83%	73%	100%	83%	92%	100%	95%	93%	100%	99%
CNCc1ccccc1-c1csc([C@@H](C)Nc2nc(C)nc3cc(OC)c(OC)cc23)c1 [BAY-293]	1090 nM										
